Measurements of several laboratories.
Each line is one published result; the experiments were not run side by side.
CYP2D6: Cytochrome P450 2D6 (CYP2D6, Homo sapiens, UniProt P10635)

The inhibition of `COC(=O)C1CCN(C(=O)c2ccc(N(C)Cc3cnc4nc(N)nc(N)c4n3)cc2)CC1` is reported as -32.7% (CYP2D6; enzyme activity, inhibitor, luciferase; 10 µM).
For `N=c1c2c(-c3ccccc3)c(-c3ccccc3)n(Cc3ccccc3)c2ncn1[C@H]1CC[C@H](O)CC1`, the Vd was 15.9 L/kg (male beagle dog, plasma; intravenous, 0.5 mg/kg, single dose).
The inhibition of `C=C[C@H]1C[N@@]2CC[C@H]1C[C@@H]2[C@@H](O)c1ccnc2ccc(OC)cc12` is reported as 87% (CYP2D6; enzyme activity, inhibitor; human, liver microsomes; 10 µM).
For `COC(=O)C1CCN(C(=O)c2ccc(NCc3cnc4nc(N)nc(N)c4n3)cc2)CC1`, the inhibition was -27.7% (CYP2D6; enzyme activity, inhibitor, luciferase; 10 µM).
For `CN[C@@H](C)C(=O)N[C@H]1CN(C(=O)CC(C)C)CC[C@H]2CC[C@@H](C(=O)NC(c3ccccc3)c3ccccc3)N2C1=O`, the half-life was 27 h (beagle dog, plasma; oral, 10 mg/kg).
`Cc1ncc(C)n2nc(/C=C/c3nc(N4CCCC4)cc(N4CCOCC4)n3)nc12` has a half-life of 3.7 h (male beagle dog, plasma; oral, 0.3 mg/kg).
For `CCC[C@@](N)(CO)CCc1ccc(OCCCCCC(C)C)cc1`, the IC50 was 32 µM (CYP2D6; enzyme activity, inhibitor).
The AUC of `O=C[C@H](C[C@@H]1CCNC1=O)NC(=O)[C@H](CC1CCCCC1)NC(=O)c1cc2ccccc2[nH]1` is reported as 14500 ng·h/mL (dog, plasma; intravenous, 8 mg/kg).
